# Source: PubChem BioAssay
# Rows were chosen to be rich in hits. Some 3.4% of all compounds tested hit in one or more screens of this group.
# PKA inh = inhibitors of human protein kinase A; P17612; PKA Kemptide phosphorylation, Kinase-Glo ATP luminescence; inhibition, % at 6 µM; 65,000 tested, 0.1% active; AID 524;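 active = inhibition above the screen-wide mean inhibition plus 3 SD, cut at about 21% in these data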
# RORA act = activates the human nuclear receptor RORA | P35398 | CHO-K1 Gal4-RORA LBD luciferase reporter, luminescence; percent increase over mock-subtracted basal signal | activation, % at 10 µM | 65,000 tested, 1.5% active | AID 560;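 active = activation above the mean of all tested compounds plus 3 SD, cut at about 49% in these data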;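 also: 0% = DMSO-treated RORA cells and 100% = added signal equal to DMSO minus mock-transfected cells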
# Target sequence (P35398 whole entry, looked up, the tested form may be a part): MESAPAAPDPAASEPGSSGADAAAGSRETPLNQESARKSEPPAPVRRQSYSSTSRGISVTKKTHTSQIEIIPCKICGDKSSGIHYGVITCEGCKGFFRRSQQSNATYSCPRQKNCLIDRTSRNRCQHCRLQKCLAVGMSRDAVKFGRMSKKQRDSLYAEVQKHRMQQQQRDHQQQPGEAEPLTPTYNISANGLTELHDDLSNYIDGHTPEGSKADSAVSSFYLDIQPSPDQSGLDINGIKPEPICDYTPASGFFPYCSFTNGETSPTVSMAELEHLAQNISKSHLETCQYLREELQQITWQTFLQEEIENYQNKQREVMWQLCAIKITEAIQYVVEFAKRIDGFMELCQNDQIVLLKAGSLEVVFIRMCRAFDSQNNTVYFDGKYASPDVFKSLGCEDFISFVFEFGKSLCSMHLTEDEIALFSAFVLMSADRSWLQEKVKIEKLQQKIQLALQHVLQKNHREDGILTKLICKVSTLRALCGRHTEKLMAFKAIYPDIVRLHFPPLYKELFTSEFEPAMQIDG
# JNK3 inh = inhibitors of human JNK3 kinase; purified JNK3 kinase activity, HTS; 60,000 tested, 0.61% active; P53779; inhibition, % at 8 µM; in the data active = inhibition above about 17%;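 also: 0% = DMSO and 100% = reference inhibitor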
# MMP13 inh = inhibitors of human MMP13 | P45452 | inhibition, % at 4 µM | MMP-13 fTHP FRET cleavage, Mca fluorescence | 65,000 tested, 0.07% active;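 active = inhibition above the mean of compound-free control plate wells plus 3 SD, cut at about 14% in these data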;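 also: 0% = DMSO wells and 100% = wells with reference MMP-13 inhibitor after basal subtraction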
# ROCK2 blocker = ROCK2 (human) kinase inhibition | 60,000 tested, 0.35% active | purified ROCK2, Kinase-Glo ATP depletion luminescence | O75116 | inhibition, % at 6 µM;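 active = inhibition above the screen-wide mean inhibition plus 3 SD, cut at about 18% in these data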;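 also: plate controls were DMSO wells for no effect and Y-27632 control wells after no-enzyme background subtraction for full effect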
# SF1 activator = SF-1 (human) activation; Q13285; CHO-K1 Gal4-SF-1 LBD luciferase reporter; % increase over DMSO SF-1-specific signal; activation, % at 10 µM; 65,000 tested, 1.9% active; AID 522;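 active = activation above the mean activation of all tested compounds plus 3 SD, cut at about 50% in these data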
#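 Test system: CHO-K1 cells with Gal4–hSF-1 LBD chimera plus Gal4-driven luciferase; Input: 4,000 cells/well; Compound: 10 µM only; Times: 20 h compound treatment, 37 °C; Measured by: steady-glow luciferase luminescence, read after 15 min reagent incubation; Measure: percent activation versus DMSO; Control set: DMSO and mock-transfected background; Replicates: one test per compound.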
# The depositor's hits bear a star; / = no result given.
SMILES,PKA inh,RORA act,JNK3 inh,MMP13 inh,ROCK2 blocker,SF1 activator
CC1Cc2ccccc2N1C(=O)CSc1nc2c(c(=O)n(C)c(=O)n2C)n1Cc1ccccc1 (stereo not drawn),9,-13,0,4,1,7
c1ccc(-n2ncc3c(NCCN4CCOCC4)ncnc32)cc1,2,46,-13,0,0,38
CC1(C)C(c2ccc(Cl)cc2)=[N+]([O-])C2(CCCC/C2=N\O)N1O (stereo not drawn),5,-8,-3,1,4,-17
CN(C)C(=O)CSc1nnc(C23CC4CC(CC(C4)C2)C3)o1,4,18,7,-1,5,88*
COc1ccccc1C(=O)Nc1cccc(-c2cn3ccsc3n2)c1,5,2,-4,5,-2,8
Nn1c(SCC(=O)Nc2ccc(F)cc2F)nnc1-c1cccnc1,0,4,4,6,1,57*
CCOC(=O)CNC(=O)c1sc(NC(=O)c2ccccc2F)nc1C,5,29,5,6,-5,53*
O=C(NCCCN1CCOCC1)c1cc(-c2cccs2)on1,3,42,3,1,6,32
COc1ccc(C(=O)Nc2ccc(Cl)c(Cl)c2)c(OC)n1,10,52*,-10,5,6,28
O=C(c1cccc(COCC(F)(F)C(F)F)c1)N1CCN(c2ccccc2)CC1,-2,9,1,-2,0,-7
O=C(Nc1nc(-c2ccccc2)ns1)c1cccs1,1,34,1,2,5,76*
O=C(Nc1ccccc1)Nc1cccc2cccnc12,-10,86*,5,1,0,47
Cn1c(-c2ccc(Br)o2)nc2ccccc21,-13,73*,-7,2,-24,76*
O=C(Nc1ccc2nc(-c3ccco3)[nH]c2c1)c1ccco1,1,38,/,0,/,6
O=CNC(=O)c1ccccc1C(=O)O,3,1,3,4,1,2
OCCn1c(-c2ccc3c(c2)OCO3)csc1=Nc1ccccc1,9,46,4,2,8,51*
COC(=O)c1cccc(OC(N)=O)c1,6,3,1,6,8,8
COc1cc(C(=O)Nc2ccc3c(c2)OCCO3)ccc1OC(F)F,-1,76*,-3,2,-3,64*
O=C(CN(C(=O)c1ccc2c(c1)OCCO2)c1ccccc1)NCC1CCCO1 (stereo not drawn),-4,12,8,-1,-1,-12
CCOC(=O)CCc1nc2ccccc2[nH]1,3,18,4,-1,2,-4
CCN(CCCNC(=O)c1cn(CC)c2ccc(S(=O)(=O)N(C)C)cc2c1=O)c1cccc(C)c1,0,62*,11,1,0,10
C=CCn1c(N)cc(=O)nc1SCC(=O)N1CCN(c2ccc(F)cc2)CC1,2,10,7,-6,9,-3
Cc1cccc(-n2cnc3cc(C(=O)N4CCCCC4)ccc32)c1,0,16,/,2,/,55*
C=CCSc1nncn1/N=C/c1ccc(OC)cc1,9,91*,5,0,3,83*
CCOC(=O)c1ccc(NC(=O)N(CC)CC)cc1,-3,43,/,-2,/,63*
SMILES,PKA inh,RORA act,JNK3 inh,MMP13 inh,ROCK2 blocker,SF1 activator
COc1cc(OC)c(NC2c3ccccc3C(=O)N2c2cc(C)ccn2)cc1Cl (stereo not drawn),-2,84*,-3,2,-10,39
CCOC1(OCC)N=C(N)C2(C#N)C(c3ccc(NC(C)=O)cc3)C12C#N (stereo not drawn),4,-3,-6,-9,26*,12
O=C(Nc1cccc2nsnc12)c1ccc(F)cc1,-10,-5,3,-10,1,5
CCOc1cc(C2NC(=O)NC(C)=C2C(=O)OCc2ccccc2)ccc1O (stereo not drawn),0,-3,19*,-4,-2,-4
Cc1ccc(C(=O)Nc2sc3c(c2C(=O)O)CCCCC3)o1,2,77*,5,-1,-6,33
CCOC(=O)N1CCN(S(=O)(=O)c2ccc(C(=O)Nc3sc4c(c3C#N)CCC4)cc2)CC1,8,-3,4,1,6,74*
Nc1c(C(=O)NCCN2CCOCC2)c2nc3ccccc3nc2n1-c1ccc2c(c1)OCO2,2,55*,2,-31,1,-7
CCCN1Cc2cccc(C(=O)NCc3ccc4c(c3)OCO4)c2C1=O,7,4,24*,5,5,5
C/C(N)=C(/C#N)C(=O)COC(=O)c1cc(C)n(-c2ccc(F)cc2)c1C,8,67*,0,-2,4,65*
Cc1ccc(NC(=O)c2noc3c2CCCCC3)cc1,10,56*,3,4,6,35
